In ChEMBL document CHEMBL4364301 (Eur J Med Chem, 2019) one finds IC50 and Activity data, which are given here for 25 compounds.

What all share (type): functional
In one experiment the test system is LNCaP. Description: Antiproliferative activity against human LNCAP cells assessed as reduction in cell growth incubated for 96 hrs by propidium iodide based 2D monolayer assay. In a few lines:
(§1)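 After 24 h recovery, compound in medium or medium alone (control wells) was added at 10 half-log concentrations from 0.0032 to 100 µM, in triplicate, with at most 0.3% DMSO. After 96 h, wells were PBS-washed, stained with 7 µg/ml PI and 0.1% Triton X-100, and fluorescence read at 530/620 nm. IC50 came from a 4-parameter fit, geometric mean.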

Another experiment deals with DU-145. Description: Antiproliferative activity against human DU145 cells assessed as reduction in cell growth incubated for 96 hrs by propidium iodide based 2D monolayer assay. The conditions noted are these: for IC50: DU-145, 96 h. An outline of the steps: as §1
For a further experiment, the system named is CWR22R. As to the kind of experiment: Antiproliferative activity against human 22Rv1 cells assessed as reduction in cell growth incubated for 96 hrs by propidium iodide based 2D monolayer assay. The conditions noted are these: for IC50: 22Rv1, 96 h. An outline of the steps: as §1
A further experiment deals with VCaP. As to the kind of experiment: Antiproliferative activity against human VCaP cells assessed as reduction in cell growth incubated for 96 hrs by propidium iodide based 2D monolayer assay. An outline of the steps: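 VCaP cells in RPMI 1640 with 10% FCS at 37 °C, 5% CO2, seeded 4,000–20,000 cells/well and left 24 h before dosing. Compounds from DMSO stocks were diluted in half-log steps in medium, 10 concentrations 0.0032–100 μM, triplicate wells, max 0.3% DMSO. After 96 h, cells were washed, stained with 7 μg/ml propidium iodide plus 0.1% Triton X-100 for 1–2 h at room temperature, and fluorescence read at ex 530/em 620 nm.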

Structures are written as SMILES.

On to `CC(O)(CS(=O)(=O)c1ccc(F)cc1)C(=O)Nc1cccc(S(F)(F)(F)(F)F)c1` (racemic), for which the half-maximal inhibitory concentration (IC50) (usually the concentration that gives 50% inhibition) with LNCaP was 32.6 µM; in the experiment with DU-145, 48.8 µM; in the experiment with CWR22R it was 38.9 µM; with VCaP, 37.9 µM.

For the compound `CC(O)(COc1cccc(C(F)(F)C(F)(F)F)c1)C(=O)Nc1cc(C(F)(F)F)cc(C(F)(F)F)c1` (racemic), the concentration for half-maximal inhibition (IC50) stood at 4.4 µM in the experiment on LNCaP, 8.5 µM in the experiment with DU-145, 4.1 µM in the experiment with CWR22R and 9.5 µM in the experiment on VCaP.

As to `CC(O)(CS(=O)(=O)c1ccc(S(F)(F)(F)(F)F)cc1)C(=O)Nc1ccc([N+](=O)[O-])cc1C(F)(F)F` (racemic), the IC50 was 12.5 µM in the experiment on LNCaP, 17.7 µM in the experiment with DU-145, 18.7 µM in the experiment with CWR22R and 28.6 µM in the experiment on VCaP.

In the case of `CC(O)(CS(=O)(=O)c1cccc(S(F)(F)(F)(F)F)c1)C(=O)Nc1ccc([N+](=O)[O-])cc1C(F)(F)F` (racemic), the 50% inhibitory concentration (IC50) in the experiment on LNCaP came out at 6.5 µM; in the experiment on DU-145 it was 100 µM; with CWR22R it was 100 µM; in the experiment with VCaP, 100 µM.

Turning to `CC(O)(CS(=O)(=O)c1ccccc1OC(F)(F)F)C(=O)Nc1ccc(S(F)(F)(F)(F)F)cc1` (racemic), the IC50 with LNCaP amounted to 12.7 µM; with DU-145 it was 19.5 µM; in the experiment with CWR22R, 16 µM; with VCaP, 19.9 µM.

Take `CC(O)(CS(=O)(=O)c1cccc(C(F)(F)F)c1)C(=O)Nc1ccc(S(F)(F)(F)(F)F)cc1` (racemic): the IC50 in the experiment on LNCaP stood at 21 µM; with DU-145, 31.9 µM; in the experiment with CWR22R, 23.8 µM; in the experiment on VCaP, 32 µM.

As to `CC(O)(CS(=O)(=O)c1cccc(S(F)(F)(F)(F)F)c1)C(=O)Nc1ccc(S(F)(F)(F)(F)F)cc1` (racemic), the IC50 with LNCaP came to 31.3 µM; in the experiment with DU-145 it was 34 µM; in the experiment on CWR22R, 39.9 µM; in the experiment with VCaP it was 24.8 µM.

For the compound `CC(O)(CS(=O)(=O)c1ccc(C(F)(F)F)cc1)C(=O)Nc1ccc(S(F)(F)(F)(F)F)cc1` (racemic), the half-inhibitory concentration (IC50) in the experiment on LNCaP stood at 20.7 µM; with DU-145, 29.3 µM; with CWR22R it was 28.9 µM; in the experiment on VCaP, 27.7 µM.

Turning to `CC(O)(COc1cccc(C(F)(F)C(F)(F)F)c1)C(=O)Nc1ccc(C(F)(F)F)cc1` (racemic), the 50% inhibitory concentration (IC50) with LNCaP was 3.9 µM; in the experiment on DU-145, 7.6 µM; in the experiment with CWR22R, 3.6 µM; in the experiment on VCaP, 8.1 µM.

Take `CC(O)(CS(=O)(=O)c1ccc(OC(F)(F)F)cc1)C(=O)Nc1cccc(S(F)(F)(F)(F)F)c1` (racemic): the IC50 in the experiment with LNCaP was 10.7 µM; with DU-145 it was 35.6 µM; in the experiment with CWR22R, 31.2 µM; in the experiment on VCaP, 15.1 µM.

On to `CC(O)(CS(=O)(=O)c1cccc(C(F)(F)F)c1)C(=O)Nc1cccc(S(F)(F)(F)(F)F)c1` (racemic), for which the 50% inhibitory concentration (IC50) in the experiment on LNCaP was determined as 21.8 µM; with DU-145 it was 37.3 µM; with CWR22R it was 24.6 µM; in the experiment with VCaP, 35.5 µM.

Regarding `CC(O)(CS(=O)(=O)c1ccc(S(F)(F)(F)(F)F)cc1)C(=O)Nc1cccc(S(F)(F)(F)(F)F)c1` (racemic), the IC50 amounted to 11.7 µM in the experiment on LNCaP, 17.4 µM in the experiment with DU-145, 12.3 µM in the experiment with CWR22R and 17.2 µM with VCaP.

Turning to `CC(O)(CS(=O)(=O)c1cc(C(F)(F)F)cc(C(F)(F)F)c1)C(=O)Nc1cccc(S(F)(F)(F)(F)F)c1` (racemic), the IC50 with LNCaP is 9.7 µM; with DU-145 it was 13.7 µM; with CWR22R, 9.3 µM; in the experiment on VCaP it was 10.4 µM.

On to `CC(O)(CS(=O)(=O)c1ccccc1C(F)(F)F)C(=O)Nc1cccc(S(F)(F)(F)(F)F)c1` (racemic), for which the IC50 stood at 24.9 µM in the experiment with LNCaP, 27.3 µM with DU-145, 27.7 µM in the experiment with CWR22R and 40.8 µM in the experiment on VCaP.

For `CC(O)(CS(=O)(=O)c1ccc(OC(F)(F)F)cc1)C(=O)Nc1ccc(S(F)(F)(F)(F)F)cc1` (racemic), the IC50 in the experiment on LNCaP was 92.8 µM; in the experiment on DU-145, 39.3 µM; with CWR22R it was 51.9 µM; in the experiment with VCaP it was 95.8 µM.

In the case of `CC(O)(CS(=O)(=O)c1ccccc1C(F)(F)F)C(=O)Nc1ccc(S(F)(F)(F)(F)F)cc1` (racemic), the IC50 amounted to 10.8 µM with LNCaP, 29.4 µM in the experiment on DU-145, 17.4 µM in the experiment with CWR22R and 23.8 µM with VCaP.

As to `CC(O)(CS(=O)(=O)c1cc(C(F)(F)F)cc(C(F)(F)F)c1)C(=O)Nc1ccc(S(F)(F)(F)(F)F)cc1` (racemic), the IC50 in the experiment with LNCaP came out at 13.3 µM; with DU-145, 24.4 µM; with CWR22R, 12.7 µM; in the experiment on VCaP, 15.8 µM.

Turning to `CC(O)(CS(=O)(=O)c1ccc(S(F)(F)(F)(F)F)cc1)C(=O)Nc1ccc(S(F)(F)(F)(F)F)cc1` (racemic), the IC50 is 29.2 µM with LNCaP, 28.9 µM in the experiment on DU-145, 17.3 µM with CWR22R and 15.7 µM in the experiment with VCaP.

For `CC(O)(COc1cc(C(F)(F)F)cc(C(F)(F)F)c1)C(=O)Nc1cccc(C(F)(F)C(F)(F)F)c1` (racemic), the IC50 was 4.7 µM in the experiment with LNCaP, 9.8 µM in the experiment with DU-145, 4.5 µM with CWR22R and 8 µM in the experiment with VCaP.

For `CC(O)(CS(=O)(=O)c1cccc(S(F)(F)(F)(F)F)c1)C(=O)Nc1cccc(S(F)(F)(F)(F)F)c1` (racemic), the IC50 with LNCaP was 11.7 µM; with DU-145, 29.4 µM; in the experiment with CWR22R, 15.4 µM; in the experiment on VCaP it was 19 µM.

With `CC(O)(CS(=O)(=O)c1cccc(OC(F)(F)F)c1)C(=O)Nc1ccc(S(F)(F)(F)(F)F)cc1` (racemic), the IC50 was determined as 21.7 µM in the experiment with LNCaP, 26.5 µM with DU-145, 22.4 µM with CWR22R and 23.7 µM in the experiment with VCaP.

Regarding `CC(O)(CS(=O)(=O)c1ccc(F)cc1)C(=O)Nc1ccc(S(F)(F)(F)(F)F)cc1` (racemic), the IC50 was found to be 18.2 µM in the experiment on LNCaP, 27.7 µM in the experiment with DU-145, 20.6 µM in the experiment with CWR22R and 34.2 µM with VCaP.

Consider `CC(O)(CS(=O)(=O)c1cccc(OC(F)(F)F)c1)C(=O)Nc1cccc(S(F)(F)(F)(F)F)c1` (racemic), for which the IC50 was found to be 15.1 µM in the experiment on LNCaP, 31.5 µM in the experiment on DU-145, 20.1 µM in the experiment on CWR22R and 20.2 µM in the experiment on VCaP.

In the case of `CC(O)(CS(=O)(=O)c1ccccc1OC(F)(F)F)C(=O)Nc1cccc(S(F)(F)(F)(F)F)c1` (racemic), the IC50 in the experiment on LNCaP was found to be 9 µM; in the experiment with DU-145, 29.1 µM; in the experiment with CWR22R, 17.1 µM; in the experiment on VCaP, 13.9 µM.

Regarding `CC(O)(CS(=O)(=O)c1ccc(F)cc1)C(=O)Nc1ccc(C#N)c(C(F)(F)F)c1` (racemic) [BICALUTAMIDE], the Activity entry in the experiment on LNCaP, in the experiment with DU-145, in the experiment on CWR22R and in the experiment on VCaP was “Dose-dependent effect” throughout.
